Laboratory results from ChEMBL document CHEMBL1221252, “Novel 1H-pyrrolo[2,3-c]pyridines as acid pump antagonists (APAs)” (Bioorg Med Chem Lett, 2010).

Legend:
Sus scrofa [1] = species on record: Sus scrofa; assay: Inhibition of pig gastric H(+)/K(+) ATPase at 4 uM; format: tissue-based; details: Stomach
Method in brief: (§1)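 Ion-leaky gastric membrane vesicles enriched in H+/K+-ATPase, prepared from pig stomach. Lyophilized vesicles in 5 mM PIPES/Tris pH 6.1 preincubated 5 min with compound, then buffer with or without K+ added. ATP substrate added, 30 min at 37 °C. Stopped with colorimetric reagent; Pi read at 620 nm. Activity taken as K+-stimulated Pi production (with minus without K+); IC50 from % inhibition by Litchfield–Wilcoxon.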

Sus scrofa [2] = species on record: Sus scrofa; assay: Inhibition of pig gastric H(+)/K(+) ATPase at 1 uM; format: tissue-based; details: Stomach; method in brief: as §1
[3] = Inhibition of pig gastric H(+)/K(+) ATPase; format: tissue-based, Sus scrofa, Stomach; method in brief: as §1

Row | inhibition (Sus scrofa [1]) [%] | IC50 [3] [nM] | other results | Compound
1 | 50.9 |  |  | Cc1[nH]c2c(OCc3ccccc3)nccc2c1C
2 | 80.3 |  |  | C=CCn1c(C)c(C)c2cc(C(N)=O)nc(OCc3ccc(F)cc3)c21
3 |  |  | inhibition (Sus scrofa [2]): 39.4% | CNC(=O)c1cc2c(C)c(C)n(Cc3ccccc3)c2c(OCc2ccc(F)cc2)n1
4 | 78.4 |  |  | C=CCn1c(C)c(C)c2cc(C(=O)NC)nc(OCc3ccc(F)cc3)c21
5 |  | 408 |  | C=CCn1c(C)c(C)c2cc(C(=O)NC3CC3)nc(OCc3ccc(F)cc3)c21
6 | 32.1 |  |  | Cc1[nH]c2c(OCc3ccccc3F)nccc2c1C
7 |  | 181 |  | Cc1c(C)n(CC2CC2)c2c(OCc3ccc(F)cc3)nccc12
8 |  | 28 |  | Cc1c(C)n(Cc2ccccc2)c2c(OCc3ccc(F)cc3)nc(C(=O)N(C)C)cc12
9 |  | 735 |  | C=CCn1c(C)c(C)c2cc(C(=O)Nc3ccncc3)nc(OCc3ccc(F)cc3)c21
10 | 16.1 |  |  | Cc1c(C)n(Cc2ccccc2)c2c(OCc3ccc(F)cc3)nc(C(N)=O)cc12
11 |  | 173 |  | Cc1c(C)n(CC2OCCO2)c2c(OCc3ccc(F)cc3)nccc12
12 |  | 738 |  | Cc1c(C)n(Cc2ccccc2)c2c(OCc3ccc(F)cc3)nc(C(=O)NC3CC3)cc12
13 |  | 29 |  | Cc1c(C)n(Cc2ccccc2)c2c(OCc3ccc(F)cc3)nc(C(=O)N3CCOCC3)cc12
14 |  | 125 |  | C=CCn1c(C)c(C)c2ccnc(OCc3ccc(F)cc3)c21
15 |  | 205 |  | Cc1c(C)n(CC(C)C)c2c(OCc3ccc(Cl)cc3)nccc12
16 | 60.3 |  |  | Cc1[nH]c2c(OCc3ccc(F)cc3)nccc2c1C
17 |  | 187 |  | Cc1c(C)n(Cc2ccccc2)c2c(OCc3ccc(Cl)cc3)nccc12
18 |  | 196 |  | Cc1c(C)n(CC(C)C)c2c(OCc3ccc(F)cc3)nccc12
19 |  | 302 |  | CCCn1c(C)c(C)c2ccnc(OCc3ccc(F)cc3)c21
